Experimental findings from ChEMBL document CHEMBL4038350 (J Med Chem, 2017) are described below.

What all share (format): functional, cell-based
Experiment [1] addresses Melanocortin receptor 3 (Mus musculus) (UniProt P33033). The experiment can be described thus: Agonist activity at mouse melanocortin receptor 3 expressed in HEK293 cells assessed as increase in cAMP accumulation at 100 uM after 2 hrs by AlphaScreen assay relative to control. The gist of the method: (§1)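 Cyclic peptides were dissolved in DMSO. Receptor-expressing HEK293 cells in IBMX-containing stimulation buffer (pH 7.4) were stimulated for 2 h at room temperature. cAMP was then detected by competitive AlphaScreen after a 2 h lysis/bead step. […] Values come from at least three independent experiments.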
(In general: cAMP levels reflect the balance of adenylyl cyclase and phosphodiesterase activity.)

Experiment [2] has as its target Melanocortin receptor 4 (Mus musculus) (UniProt P56450). The experiment can be described thus: Agonist activity at mouse melanocortin receptor 4 expressed in HEK293 cells assessed as increase in cAMP accumulation at 100 uM after 2 hrs by AlphaScreen assay. In a few lines: as §1
The target in experiment [3] is Melanocyte-stimulating hormone receptor (Mus musculus) (UniProt Q01727). The experiment can be described thus: Agonist activity at mouse melanocortin receptor 1 expressed in HEK293 cells assessed as increase in cAMP accumulation at 100 uM after 2 hrs by AlphaScreen assay relative to control. The gist of the method: as §1
Experiment [4] addresses T1, Melanocortin receptor 4 (Mus musculus, UniProt P56450). The experiment can be described thus: Antagonist activity at mouse melanocortin receptor 4 expressed in HEK293 cells assessed as inhibition of NDP-MSH-induced cAMP accumulation after 2 hrs by AlphaScreen assay. The note with it: read-out: pA2 (converted).
The target of experiment [5] is T2, Melanocortin receptor 3 (Mus musculus, UniProt P33033). The experiment is described as follows: Antagonist activity at mouse melanocortin receptor 3 expressed in HEK293 cells assessed as inhibition of NDP-MSH-induced cAMP accumulation after 2 hrs by AlphaScreen assay. As to conditions: read-out: pA2 (converted).
Experiment [6] deals with Melanocortin receptor 5 (Mus musculus) (UniProt P41149). The experiment can be described thus: Agonist activity at mouse melanocortin receptor 5 expressed in HEK293 cells assessed as increase in cAMP accumulation at 100 uM after 2 hrs by AlphaScreen assay relative to control. In a few lines: as §1
The target in experiment [7] is Melanocyte-stimulating hormone receptor (Mus musculus, UniProt Q01727). The experiment is described as follows: Agonist activity at mouse melanocortin receptor 1 expressed in HEK293 cells assessed as increase in cAMP accumulation after 2 hrs by AlphaScreen assay. The gist of the method: (§2)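 Donor beads and biotin-cAMP in lysis buffer followed for 2 h. The AlphaScreen signal was read. EC50 came from nonlinear least-squares fits, duplicates, at least three independent experiments.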

The target in experiment [8] is T2, Melanocortin receptor 3. The experiment can be described thus: Agonist activity at mouse melanocortin receptor 3 expressed in HEK293 cells assessed as increase in cAMP accumulation after 2 hrs by AlphaScreen assay.
Experiment [9] has as its target Melanocortin receptor 5 (Mus musculus) (UniProt P41149). The experiment can be described thus: Inverse agonist activity at mouse melanocortin receptor 5 expressed in HEK293 cells assessed as decrease in cAMP accumulation at 10 nM after 2 hrs by AlphaScreen assay relative to control. Further details: scale not given: the % may be the effect or the level left. The gist of the method: (§3)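 In mouse MC5R-HEK293 cells, cAMP was measured by AlphaScreen after 2 h peptide exposure (10−4 to 10−13 M) at room temperature. Each replicate was normalized to its signal at 10−10 M. For sigmoidal curves, percent inverse agonism was the change from basal to the high-concentration plateau. Apparent potency was taken as the curve inflection point. Three independent experiments were run.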

Experiment [10] deals with T1, Melanocortin receptor 4. The experiment is described as follows: Agonist activity at mouse melanocortin receptor 4 expressed in HEK293 cells assessed as increase in cAMP accumulation after 2 hrs by AlphaScreen assay.
For experiment [11], the target named is Melanocortin receptor 5 (Mus musculus) (UniProt P41149). The experiment is described as follows: Inverse agonist activity at mouse melanocortin receptor 5 expressed in HEK293 cells assessed as decrease in cAMP accumulation at 100 uM after 2 hrs by AlphaScreen assay relative to control. Further details: scale not given: the % may be the effect or the level left. The gist of the method: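 Each replicate was normalized to its own signal at 10−10 M (basal). Where no plateau appeared, inverse agonism was reported as percent decrease from basal at 100 μM. Values are from three independent experiments.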

For experiment [12] the target is unchanged. The experiment can be described thus: Inverse agonist activity at mouse melanocortin receptor 5 expressed in HEK293 cells assessed as decrease in cAMP accumulation at 110 nM after 2 hrs by AlphaScreen assay relative to control. Further details: scale not given: the % may be the effect or the level left. In a few lines:
as §3

Experiment [13] has as its target Melanocortin receptor 5 (Mus musculus, UniProt P41149). The experiment can be described thus: Agonist activity at mouse melanocortin receptor 5 expressed in HEK293 cells assessed as increase in cAMP accumulation after 2 hrs by AlphaScreen assay. The gist of the method: as §2
Experiment [14] deals with Melanocortin receptor 5 (Mus musculus) (UniProt P41149). The experiment can be described thus: Inverse agonist activity at mouse melanocortin receptor 5 expressed in HEK293 cells assessed as decrease in cAMP accumulation at 510 nM after 2 hrs by AlphaScreen assay relative to control. Further details: scale not given: the % may be the effect or the level left. The gist of the method:
as §3

Non-standard residues stand in square brackets, D forms with d. Residues, ends and D or L forms follow the SMILES beside them.

Chain of Melanocortin receptor 3 (Mus musculus) (P33033 whole entry): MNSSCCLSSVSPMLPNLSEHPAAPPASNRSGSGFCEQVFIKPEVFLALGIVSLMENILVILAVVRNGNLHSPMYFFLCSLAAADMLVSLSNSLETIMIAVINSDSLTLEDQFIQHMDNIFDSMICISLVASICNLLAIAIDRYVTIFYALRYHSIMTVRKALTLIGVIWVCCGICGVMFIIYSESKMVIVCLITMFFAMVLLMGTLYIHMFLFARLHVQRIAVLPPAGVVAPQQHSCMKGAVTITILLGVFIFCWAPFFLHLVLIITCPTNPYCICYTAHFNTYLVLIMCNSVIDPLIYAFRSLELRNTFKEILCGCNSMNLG
T2 sequence (P33033 whole entry): as above
Chain of Melanocortin receptor 5 (Mus musculus) (P41149 whole entry): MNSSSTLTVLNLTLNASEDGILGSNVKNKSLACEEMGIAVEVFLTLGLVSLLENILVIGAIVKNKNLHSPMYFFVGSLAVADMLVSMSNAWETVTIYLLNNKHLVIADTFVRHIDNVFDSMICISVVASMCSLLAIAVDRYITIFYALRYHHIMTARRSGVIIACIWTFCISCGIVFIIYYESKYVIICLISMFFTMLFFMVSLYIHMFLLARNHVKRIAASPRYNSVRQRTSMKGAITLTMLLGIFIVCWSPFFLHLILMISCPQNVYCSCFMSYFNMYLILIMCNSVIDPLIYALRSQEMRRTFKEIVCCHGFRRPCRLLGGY
Chain of Melanocortin receptor 5 (P41149 whole entry): as above
T1 sequence (P56450 whole entry): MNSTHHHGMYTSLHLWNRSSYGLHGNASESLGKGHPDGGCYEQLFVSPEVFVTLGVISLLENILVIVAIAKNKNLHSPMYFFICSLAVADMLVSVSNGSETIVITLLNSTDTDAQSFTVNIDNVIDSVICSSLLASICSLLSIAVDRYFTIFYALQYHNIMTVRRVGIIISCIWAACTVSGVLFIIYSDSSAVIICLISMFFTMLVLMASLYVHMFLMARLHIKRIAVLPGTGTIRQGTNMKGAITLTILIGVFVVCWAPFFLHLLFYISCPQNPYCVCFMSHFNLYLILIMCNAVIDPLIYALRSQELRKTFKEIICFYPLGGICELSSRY
Chain of Melanocyte-stimulating hormone receptor (Q01727 whole entry): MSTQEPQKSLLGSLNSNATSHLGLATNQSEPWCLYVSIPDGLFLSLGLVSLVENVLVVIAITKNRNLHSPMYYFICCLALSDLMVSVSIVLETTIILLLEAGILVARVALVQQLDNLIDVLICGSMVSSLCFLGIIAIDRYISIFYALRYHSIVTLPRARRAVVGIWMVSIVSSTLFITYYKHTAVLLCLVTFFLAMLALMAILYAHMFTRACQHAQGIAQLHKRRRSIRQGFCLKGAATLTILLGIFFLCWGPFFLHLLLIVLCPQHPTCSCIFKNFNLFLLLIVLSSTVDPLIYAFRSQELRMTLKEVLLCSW
Chain of Melanocyte-stimulating hormone receptor (Mus musculus) (Q01727 whole entry, looked up): as the sequence (Q01727 whole entry) above
Chain of Melanocortin receptor 4 (Mus musculus) (P56450 whole entry): as the sequence (P56450 whole entry) above

As for `N=C(N)NCCC[C@@H]1NC(=O)[C@@H]2CCCN2C(=O)[C@H]2CCCN2C(=O)[C@H](Cc2ccccc2)NC(=O)[C@H](Cc2ccccc2)NC(=O)[C@H](CC(N)=O)NC(=O)[C@H](Cc2ccccc2)NC(=O)[C@H](Cc2ccccc2)NC1=O`, the Activity in experiment [1] amounted to 35%; in experiment [2] it was 35%; in experiment [3], 70%; in experiment [6] it was 25%. Further, the Kb in experiment [4] was 1.95 µM; in experiment [5], 1.91 µM.
As to `C[C@@H]1NC(=O)[C@H](Cc2c[nH]cn2)NC(=O)[C@H](Cc2ccccc2)NC(=O)[C@H](Cc2ccccc2)NC(=O)[C@H](CCCNC(=N)N)NC(=O)[C@@H]2CCCN2C(=O)[C@H]2CCCN2C(=O)[C@H](Cc2ccccc2)NC1=O`, the EC50 in experiment [7], in [8] and in experiment [10] was greater than 100 µM each time. In experiment [9], the Activity was determined as 15%. Besides, in experiment [5], the Kb was 0.347 µM.
For the molecule `C[C@@H]1NC(=O)[C@H](CC(=O)O)NC(=O)[C@H](Cc2ccccc2)NC(=O)[C@H](Cc2ccccc2)NC(=O)[C@H](CCCNC(=N)N)NC(=O)[C@@H]2CCCN2C(=O)[C@H]2CCCN2C(=O)[C@H](Cc2ccccc2)NC1=O`, the EC50 in experiment [7], in [8] and in [10] was greater than 100 µM in each case. Besides, in experiment [11], the Activity worked out at 25%. Further, the Kb is 0.162 µM in experiment [4] and greater than 3.16 µM in experiment [5].
Regarding `C[C@@H]1NC(=O)[C@@H](CN)NC(=O)[C@H](Cc2ccccc2)NC(=O)[C@H](Cc2ccccc2)NC(=O)[C@H](CCCNC(=N)N)NC(=O)[C@@H]2CCCN2C(=O)[C@H]2CCCN2C(=O)[C@H](Cc2ccccc2)NC1=O`, in experiment [12], the Activity came to 10%. For the same molecule, the EC50 in experiment [7] and in experiment [8] was greater than 100 µM each time. Besides, the Kb in experiment [5] was 0.2 µM.
Take `N=C(N)NCCC[C@@H]1NC(=O)[C@@H]2CCCN2C(=O)[C@H]2CCCN2C(=O)[C@H](Cc2ccccc2)NC(=O)[C@H](CO)NC(=O)[C@H](CC(N)=O)NC(=O)[C@H](Cc2ccccc2)NC(=O)[C@H](Cc2ccccc2)NC1=O` (cyclo(RFFNSF[dP]P)): the EC50 in [7], in [8] and in [10] was greater than 100 µM each time. The Activity in experiment [11] stood at 30%. The values for the Kb in experiment [4] and in [5] were 0.00631 µM and 0.631 µM, respectively.
In the case of `N=C(N)NCCC[C@@H]1NC(=O)[C@@H]2CCCN2C(=O)[C@H]2CCCN2C(=O)[C@H](Cc2ccccc2)NC(=O)[C@H](CCCCN)NC(=O)[C@H](CC(N)=O)NC(=O)[C@H](Cc2ccccc2)NC(=O)[C@H](Cc2ccccc2)NC1=O`, the figures for the Activity in experiment [1], in [3] and in experiment [6] were 45%, 60% and 45%, respectively. Further, the Kb in experiment [4] is 0.776 µM; in experiment [5], greater than 3.16 µM. In addition, in experiment [10], the EC50 (as a rule, the concentration that produces a half-maximal response) is greater than 100 µM.
For the molecule `CC(C)C[C@@H]1NC(=O)[C@H](CC(N)=O)NC(=O)[C@H](Cc2ccccc2)NC(=O)[C@H](Cc2ccccc2)NC(=O)[C@H](CCCNC(=N)N)NC(=O)[C@@H]2CCCN2C(=O)[C@H]2CCCN2C(=O)[C@H](Cc2ccccc2)NC1=O`, the EC50 in experiment [13] was greater than 100 µM. Besides, the Activity in experiment [1] is 25%; in [2] it was 25%; in experiment [3] it was 80%. The Kb in experiment [4] is 0.661 µM; in experiment [5] it was greater than 3.16 µM.
As to `CCCC[C@@H]1NC(=O)[C@H](Cc2ccccc2)NC(=O)[C@H](Cc2ccccc2)NC(=O)[C@H](CCCNC(=N)N)NC(=O)[C@@H]2CCCN2C(=O)[C@H]2CCCN2C(=O)[C@H](Cc2ccccc2)NC(=O)[C@H](C)NC1=O`, the EC50 in experiment [13], in [7], in experiment [8] and in experiment [10] was greater than 100 µM in each case. The Kb is 0.126 µM in experiment [4] and greater than 3.16 µM in [5].
As for `N=C(N)NCCC[C@@H]1NC(=O)[C@@H]2CCCN2C(=O)[C@H]2CCCN2C(=O)[C@H](Cc2ccccc2)NC(=O)[C@H](CC(=O)O)NC(=O)[C@H](CC(N)=O)NC(=O)[C@H](Cc2ccccc2)NC(=O)[C@H](Cc2ccccc2)NC1=O` (cyclo(RFFNDF[dP]P)), the EC50 in [8] and in experiment [10] was greater than 100 µM each time. Besides, the Activity in experiment [11] turned out to be 25%; in [3] it was 65%. Further, the Kb in experiment [4] and in experiment [5] was greater than 3.16 µM in each case.
As for `CC(C)C[C@@H]1NC(=O)[C@H](Cc2ccccc2)NC(=O)[C@H](Cc2ccccc2)NC(=O)[C@H](CCCNC(=N)N)NC(=O)[C@@H]2CCCN2C(=O)[C@H]2CCCN2C(=O)[C@H](Cc2ccccc2)NC(=O)[C@H](C)NC1=O` (cyclo(RFFLAF[dP]P)), the Activity in experiment [12] stood at 20%. Further, the EC50 in [7], in experiment [8] and in experiment [10] was greater than 100 µM each time. For the same molecule, the Kb in experiment [4] was 0.0457 µM; in [5], 2 µM.
For `N=C(N)NCCC[C@@H]1NC(=O)[C@@H]2CCCN2C(=O)[C@H]2CCCN2C(=O)[C@H](Cc2ccccc2)NC(=O)[C@H](CCC(=O)O)NC(=O)[C@H](CC(N)=O)NC(=O)[C@H](Cc2ccccc2)NC(=O)[C@H](Cc2ccccc2)NC1=O` (cyclo(RFFNEF[dP]P)), the EC50 in [13], in experiment [8] and in [10] was greater than 100 µM each time. Moreover, in experiment [3], the Activity is 60%. Besides, the Kb in experiment [4] and in experiment [5] was greater than 3.16 µM in each case.
Consider `CC[C@@H]1NC(=O)[C@H](Cc2ccccc2)NC(=O)[C@H](Cc2ccccc2)NC(=O)[C@H](CCCNC(=N)N)NC(=O)[C@@H]2CCCN2C(=O)[C@H]2CCCN2C(=O)[C@H](Cc2ccccc2)NC(=O)[C@H](C)NC1=O`, for which the EC50 in experiment [7] and in [10] was greater than 100 µM in each case.
In the case of `C[C@@H]1NC(=O)[C@H](CC(N)=O)NC(=O)[C@H](Cc2ccccc2)NC(=O)[C@H](Cc2ccccc2)NC(=O)[C@H](CCCNC(=N)N)NC(=O)[C@@H]2CCCN2C(=O)[C@H]2CCCN2C(=O)[C@H](C)NC1=O` (cyclo(RFFNAA[dP]P)), the EC50 in experiment [7], in experiment [8] and in [10] was greater than 100 µM throughout. Besides, the Activity in experiment [11] came out at 25%. Further, the figures for the Kb in experiment [4] and in experiment [5] were 0.00692 µM and 0.794 µM, respectively.
Turning to `C[C@@H]1NC(=O)[C@H](Cc2ccccc2)NC(=O)[C@H](Cc2ccccc2)NC(=O)[C@H](Cc2ccccc2)NC(=O)[C@H](CCCNC(=N)N)NC(=O)[C@@H]2CCCN2C(=O)[C@H]2CCCN2C(=O)[C@H](Cc2ccccc2)NC1=O`, the EC50 in experiment [13], in experiment [7], in experiment [8] and in experiment [10] was greater than 100 µM each time. Moreover, the figures for the Kb in experiment [4] and in [5] were 0.234 µM and greater than 3.16 µM, respectively.
For the molecule `N=C(N)NCCC[C@@H]1NC(=O)[C@@H]2CCCN2C(=O)[C@H]2CCCN2C(=O)[C@H](Cc2ccccc2)NC(=O)CNC(=O)[C@H](CC(N)=O)NC(=O)[C@H](Cc2ccccc2)NC(=O)[C@H](Cc2ccccc2)NC1=O` (cyclo(RFFNGF[dP]P)), the EC50 in experiment [7], in experiment [8] and in experiment [10] was greater than 100 µM in each case. For the same molecule, the Activity in [11] was found to be 35%. Moreover, the Kb in [4] is 0.794 µM; in [5], greater than 3.16 µM.
Regarding `CC(C)[C@@H]1NC(=O)[C@H](Cc2ccccc2)NC(=O)[C@H](Cc2ccccc2)NC(=O)[C@H](CCCNC(=N)N)NC(=O)[C@@H]2CCCN2C(=O)[C@H]2CCCN2C(=O)[C@H](Cc2ccccc2)NC(=O)[C@H](C)NC1=O`, the results for the Activity in experiment [14] and in [3] were 25% and 55%, respectively. Also, the EC50 in experiment [8] and in [10] was greater than 100 µM in each case. Besides, the Kb is 1.26 µM in experiment [4] and greater than 3.16 µM in [5].
